# Assay results from different studies.
# Compare with care: the assays were run in different laboratories.
# Organism: Cryptococcus neoformans
Structure (SMILES),observed,method,strain,time,measurement,result
C[C@@H]1[C@H](O)[C@@H](C)/C=C/C=C/C=C/C=C/C=C/C=C/C=C/[C@H](O[C@@H]2O[C@H](C)[C@@H](O)[C@H](N)[C@@H]2O)C[C@@H]2O[C@](O)(C[C@@H](O)C[C@@H](O)[C@H](O)CC[C@@H](O)C[C@@H](O)CC(=O)O[C@H]1C)C[C@H](O)[C@H]2C(=O)O,microbial growth,,ATCC90113,,MIC,1.25 µg/mL
CCCCCCCCCCCCCC(O)CC(O)CO (stereo not drawn),microbial growth,broth dilution,ATCC90113,,IC50,32.9 µg/mL
OCCN1CCN(CCCN2c3ccccc3Sc3ccc(Cl)cc32)CC1,microbial growth,broth dilution,,,MIC,16 µg/mL
O=C(CCCCCC[P+](c1ccccc1)(c1ccccc1)c1ccccc1)Nc1ccc(O)c(O)c1.[Br-],microbial growth,broth dilution,ATCC208821,24 h,MIC,> 32 µg/mL
C#CCCCCCCCCC=CCC(O)CC(O)CO (stereo not drawn),microbial growth,broth dilution,ATCC90113,,IC50,> 8 µg/mL
O=C(CCCCCCCCCC[P+](c1ccccc1)(c1ccccc1)c1ccccc1)Nc1ccc(O)c(O)c1.[Br-],microbial growth,broth dilution,ATCC208821,24 h,MIC,> 32 µg/mL
C[C@@H]1[C@H](O)[C@@H](C)/C=C/C=C/C=C/C=C/C=C/C=C/C=C/[C@H](O[C@@H]2O[C@H](C)[C@@H](O)[C@H](N)[C@@H]2O)C[C@@H]2O[C@](O)(C[C@@H](O)C[C@@H](O)[C@H](O)CC[C@@H](O)C[C@@H](O)CC(=O)O[C@H]1C)C[C@H](O)[C@H]2C(=O)O,microbial killing,,ATCC90113,,MFC,2.5 µg/mL
O=C(CCCCCCCC[P+](c1ccccc1)(c1ccccc1)c1ccccc1)Nc1ccc(O)c(O)c1.[Br-],microbial growth,broth dilution,ATCC208821,24 h,MIC,> 32 µg/mL
C#CCCCCCCCCCCCC(O)CC(O)CO (stereo not drawn),microbial growth,broth dilution,ATCC90113,,IC50,8 µg/mL
